Reference: publication PMC12800764 (ESMO Open, 2025)
Entries after “also recorded” stand apart in the source; their conditions may differ.

Columns and labels:
[1] = system: patients with advanced, unresectable, or recurrent solid tumors; assay: Safety assessments; type: in vivo, human
Procedure, shortened: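 Safety covered all AEs of any grade, including DLTs and serious AEs, graded by NCI CTCAE v5.0. Hematology, chemistry and urinalysis were sampled before dosing at scheduled visits. Oral test compound was given b.i.d. in 28-day cycles (10-160 mg dose-escalation; 100 or 120 mg expansion). The analysis set was all patients receiving ≥1 dose.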

[2] = Plasma pharmacokinetics of E7386, noncompartmental analysis, Study 103; type: in vivo, human; conditions: 10-160 mg b.i.d.
[3] = system: patients with advanced, unresectable, or recurrent solid tumors; assay: Dose-limiting toxicity evaluation; type: in vivo, human
Procedure, shortened: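 A 3 + 3 escalation started at 10 mg b.i.d. oral, given continuously in 28-day cycles; 10, 15 and 20 mg were predefined. Above 20 mg, steps were 100%, 40%-60% or 25%-39% depending on treatment-related grade 2 or ≥3 toxicity. DLTs were drug-related AEs in cycle 1 (28 days), graded by CTCAE v5.0. Patients dosed as planned in C1, or having a DLT, formed the analysis set.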

[4] = system: patients with advanced, unresectable, or recurrent solid tumors; assay: Bone assessments; type: in vivo, human
Procedure, shortened: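 Both parts used DXA bone density at screening, C2D1 and every 12 weeks (±7 days) from C1D1. Fasting serum β-CTX was measured at screening, C2D1, C3D1, then every 8 weeks and at end of treatment. Dose-escalation added β-CTX at C1D15; expansion added DXA (C2D1 ±7 days) at end of treatment and when clinically indicated. Osteoporosis (T-score < −2.5) and untreated bone metastasis excluded patients.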

[5] = system: advanced, unresectable, or recurrent solid tumors; assay: Antitumor activity by investigators, RECIST v1.1, Study 103; type: in vivo, human
Procedure, shortened: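 Investigators assessed tumors by CT/MRI every 8 weeks, at end of treatment and when clinically indicated, using the screening modality and settings, per RECIST v1.1. Endpoints were objective response (CR/PR), disease control (CR/PR/SD) and clinical benefit (CR, PR, or SD lasting ≥23 weeks). All patients receiving ≥1 dose of oral test compound (b.i.d., 28-day cycles) were analysed.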

bone formation = conditions: rats; 7-day repeated-dose toxicity study; ref Data on file; cited from earlier work
Apc^Min/+ mice = conditions: cited from earlier work
ECC10 xenograft = conditions: human gastric cancer cell line (ECC10) xenograft model; cited from earlier work
[6] = system: activating transcription factor 4 pathway; conditions: preclinical models of HCC; cited from earlier work
advanced solid tumors = conditions: 0 of 25; cited from earlier work
desmoid tumors = conditions: patients with desmoid tumors; cited from earlier work
endometrial cancer = conditions: cited from earlier work

## C=CCN1CC(=O)N2[C@@H](Cc3ccc(O)cc3F)C(=O)N(Cc3cccc(N4CC(N5CCN(CC)CC5)C4)n3)C[C@@H]2N1C(=O)NCc1ccccc1 [E7386]
[1]; both parts
  Deaths due to TEAEs: No patients died due to TEAEs
[1]; dose-escalation part
  Nausea (TEAE) frequency: 83.3%
  Patients with grade ≥3 TEAEs: 15 patients
  Patients with grade ≥3 anemia: four
  Vomiting (TEAE) frequency: 61.1%
[1]; dose-escalation part, 13 patients
  TEAEs leading to dose interruption: 36.1%
[1]; dose-escalation part, 35 of 36 patients
  Patients with TEAEs: 97.2%
[1]; dose-escalation part, one patient (decreased appetite)
  TEAEs leading to dose reduction: 2.8%
[1]; dose-escalation part, two patients, not considered related to treatment
  TEAEs leading to study-drug discontinuation: 5.6%
[1]; expansion part
  Nausea (TEAE) frequency: 84.2%
  Patients with grade ≥3 TEAEs: 10 patients
  Patients with grade ≥3 anemia: two
  Patients with grade ≥3 hyponatremia: two
  Patients with grade ≥3 nausea: one
  TEAEs leading to study-drug discontinuation: No patient in the expansion part discontinued the study drug due to TEAEs
  Vomiting (TEAE) frequency: 73.7%
[1]; expansion part, 5 patients
  TEAEs leading to dose interruption: 26.3%
[1]; expansion part, 18 of 19 patients
  Patients with TEAEs: 94.7%
[1]; expansion part, four patients
  TEAEs leading to dose reduction: 21.1%
[2]; single and repeat dose, large inter-subject variability
  E7386 exposure versus dose: generally increased with dose
[2]; after oral administration on C1D1
  Time at which maximum plasma concentration was reached: 0.5 to 2.0 h
[2]; for each dose
  Geometric mean accumulation ratios for AUC: 1.12-3.81
  Geometric mean accumulation ratios for Cmax: 0.65-3.97
[3]; 160 mg b.i.d. cohort, cycle 1, dose-escalation
  Patients with dose-limiting toxicities (grade 3 decreased appetite): two
[3]; 10-120 mg b.i.d. cohorts, dose-escalation
  Dose-limiting toxicities: no DLTs were observed
[3]; oral, 28-day cycles
  Recommended dose of E7386 monotherapy: 120 mg b.i.d.
[4]; 1 of 55 patients, spine: −2.4 at screening to −2.6 on C2D1
  Patients with T-score < −2.5 as per DXA scan during the study: 1.8%
[4]; 7 of 55 patients
  Patients with asymptomatic, post-baseline elevations in β-CTX >1000 pg/ml: 12.7%
[4]; either part of the study
  Bone fractures: No bone fractures were reported; also recorded: no bone fracture was observed
[5]; dose-escalation part, SBC at 15 mg b.i.d. and desmoid tumor at 80 mg b.i.d.
  Patients achieving partial response (PR): two
[5]; expansion part
  Partial responses: No PRs were observed
[5]; expansion part, patient with CRC (APC/KRAS/TP53 mutations), 100 mg b.i.d., no tumor size reduction
  Treatment duration with durable SD: ~7 months
[5]; expansion part, patient with HCC, 120 mg b.i.d., with tumor size reduction
  Treatment duration with durable SD: ~7 months
[5]; irrespective of APC mutation status
  Antitumor activity in patients with CRC: did not indicate antitumor activity
[5]; patient with desmoid tumor, 80 mg b.i.d. cohort, ongoing at data cut-off
  Treatment period of responder (PR): > 3.5 years
[5]; patient with solid pseudopapillary neoplasm of the pancreas, 30 mg b.i.d. cohort
  Treatment duration with durable SD: > 2.5 years
Bone formation
  Doses at which effects on bone formation were observed: ≥ 60 mg/kg
Apc^Min/+ mice
  Polyp formation in the intestine: suppressed polyp formation
ECC10 xenograft
  Tumor growth: inhibited tumor growth
[6]
  Effect on activating transcription factor 4 pathway: up-regulate the activating transcription factor 4 pathway

## Cc1c(-c2ccnc(C(F)(F)F)c2)ncn1CC(=O)Nc1ccc(-c2cnccn2)cn1 [RXC004]
Advanced solid tumors
  Objective response rate (ORR): 0%

## C[C@@H]1C[C@H](C)CN(S(=O)(=O)c2ccc3c(c2)C(=NO)c2cc(S(=O)(=O)N4C[C@H](C)C[C@H](C)C4)ccc2C3=NO)C1 [tegavivint]
Desmoid tumors
  Nausea incidence: 33%

B1: DKN-01: a DKK-1 antibody targeting the Wnt signaling pathway (antibody, chains of the INN, looked up, V domains shown)
VH: EVQLVESGGGLVQPGGSLRLSCAASGFTFSSYTMSWVRQAPGKGLEWVATISGGGFGTYYPDSVKGRFTISRDNAKNSLYLQMNSLRAEDTAVYYCARPGYNNYYFDIWGQGTTVTVSS
VL: EIVLTQSPATLSLSPGERATLSCHASDSISNSLHWYQQKPGQAPRLLIYYARQSIQGIPARFSGSGSGTDFTLTISSLEPEDFAVYYCQQSESWPLHFGGGTKVEIK
Endometrial cancer
  TEAE nausea incidence: 48.3%
  TEAE vomiting incidence: 24.1%
Endometrial cancer; endometrial cancer, 2 of 26
  Objective response rate (ORR): 7.7%
